Experimental data published in ChEMBL document CHEMBL1123555, “1,2-Bis(sulfonyl)hydrazines. 3. Effects of structural modification on antineoplastic activity” (1987).

Tests used:
[1] = organism: Mus musculus; assay: Antitumor activity against L1210 leukemia cells in mice calculated as average change in body weight from onset to termination of therapy; format: functional
Summary of the method: (§1)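 Tumor-bearing mice in groups of five, dosed i.p. daily for 6 days from 24 h post-implantation with suspensions in Tween 80/isotonic saline at 10-150 mg/kg per day; vehicle controls run alongside. Mice weighed during the experiment. Average percent body-weight change from onset to termination of therapy was taken as the toxicity index, reported at the optimal-survival dose.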

[2] = organism: Mus musculus; assay: Antitumor activity against L1210 leukemia cells in mice (activity expressed as average survival time of treated/control animals x 100); format: functional
Summary of the method: (§2)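 Compound given ip as a fine suspension (homogenized in drops of 20% aqueous Tween 80, made to volume with isotonic saline) at 10-150 mg/kg per day, once daily for 6 consecutive days starting 24 h after implantation. Vehicle-injected tumor-bearing controls were included. Read-out was survival time; body-weight change over therapy was the toxicity indicator.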

[3] = Antitumor activity against mouse B16 melanoma cells, calculated as average change in body weight from onset to termination of therapy; format: functional; summary of the method: as §1
[4] = organism: Mus musculus; assay: Antitumor activity against B16 melanoma cells in mice. Activity is expressed as optimal effective dose.; format: functional
Summary of the method: (§3)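 Transplanted tumor in mice, given i.p. once daily for 6 consecutive days starting 24 h after implantation. Doses span 10-150 mg/kg per day as fine suspensions homogenized in a few drops of 20% aqueous Tween 80 and made up with isotonic saline. Groups of five; vehicle-injected tumor-bearing controls. %T/C = mean survival time treated/control × 100. Value is the daily dose giving maximum %T/C.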

[5] = tested on: L1210; assay: Antitumor activity against L1210 leukemia cells in mice, activity is expressed as optimal effective dose.; format: functional, Mus musculus; summary of the method: as §3
[6] = Antitumor activity against B16 melanoma cells in mice, activity is expressed as average survival time of treated/control animals x 100.; format: functional, Mus musculus; summary of the method: as §2
[7] = organism: Mus musculus; assay: Antitumor activity against B16 melanoma cells in mice, activity is expressed as optimal effective dose; format: functional; summary of the method: as §3

| SMILES | Weight change [1] | T/C [2] | Weight change [3] | Dose [4] | Dose [5] | T/C [6] | Dose [7] |
| --- | --- | --- | --- | --- | --- | --- | --- |
| CCS(=O)(=O)NN(C)S(=O)(=O)c1ccc(C)cc1 | -2.6% | 162% | -1.1% | 50 mg/kg | 30 mg/kg | – | – |
| COc1ccc(S(=O)(=O)NN(C)S(=O)(=O)c2ccc(C)cc2)cc1 | 7.8% | – | 9.1% | 100 mg/kg | 100 mg/kg | 200% | – |
| Cc1ccc(S(=O)(=O)NN(C)S(=O)(=O)c2ccc(Cl)cc2)cc1 | 5.5% | – | -0.4% | 50 mg/kg | 100 mg/kg | – | – |
| Cc1ccc(S(=O)(=O)N(C)NS(=O)(=O)c2ccccc2)cc1 | 2% | – | 8.5% | 150 mg/kg | 50 mg/kg | – | – |
| CN(NS(=O)(=O)c1ccc(Cl)cc1)S(=O)(=O)c1ccc(Cl)cc1 | 1.3% | – | 4.8% | 50 mg/kg | 150 mg/kg | 163% | – |
| COc1ccc(S(=O)(=O)N(C)NS(=O)(=O)c2ccc(C)cc2)cc1 | 9.8% | – | -14% | 100 mg/kg | 150 mg/kg | – | – |
| Cc1ccc(S(=O)(=O)N(C)NS(C)(=O)=O)cc1 | -7.9% | – | -1.9% | 10 mg/kg | 30 mg/kg | – | – |
| Cc1ccc(S(=O)(=O)N(C)NS(=O)(=O)c2ccc(Cl)cc2)cc1 | 3.7% | – | 2.9% | 50 mg/kg | 50 mg/kg | – | – |
| COc1ccc(S(=O)(=O)NN(C)S(=O)(=O)c2ccccc2)cc1 | 4.5% | – | -5.9% | 50 mg/kg | 50 mg/kg | – | – |
| Cc1ccc(S(=O)(=O)NN(C)S(=O)(=O)c2ccccc2)cc1 | 10.7% | – | 0.8% | 50 mg/kg | 50 mg/kg | – | – |
| CN(NS(=O)(=O)c1ccc(Br)cc1)S(=O)(=O)Cc1ccccc1 | – | – | 4.7% | – | – | – | 50 mg/kg |
| COc1ccc(S(=O)(=O)NN(C)S(=O)(=O)c2ccc(OC)cc2)cc1 | – | – | -2.4% | 100 mg/kg | 50 mg/kg | 191% | – |
| Cc1ccc(S(=O)(=O)NN(C)S(=O)(=O)c2ccc(I)cc2)cc1 | – | – | 1.4% | 50 mg/kg | – | – | – |
| CN(NS(=O)(=O)c1ccccc1)S(=O)(=O)Cc1ccccc1 | -3.1% | – | -1.5% | 50 mg/kg | 50 mg/kg | – | – |
| COc1ccc(S(=O)(=O)N(C)NS(=O)(=O)c2ccccc2)cc1 | -3.9% | 142% | 4.7% | 100 mg/kg | 100 mg/kg | – | – |
| CN(NS(=O)(=O)Cc1ccccc1)S(=O)(=O)Cc1ccccc1 | – | – | -17.1% | 150 mg/kg | – | – | – |
| COc1ccc(S(=O)(=O)N(C)NS(=O)(=O)Cc2ccccc2)cc1 | 1.5% | 153% | 2.1% | 50 mg/kg | 50 mg/kg | 160% | – |
| CN(NS(=O)(=O)c1ccc(Br)cc1)S(=O)(=O)c1ccccc1 | – | – | -1.6% | 50 mg/kg | – | – | – |
| CN(NS(=O)(=O)c1ccccc1)S(=O)(=O)c1ccc(Cl)cc1 | 6.8% | 115% | 2.3% | 50 mg/kg | 50 mg/kg | – | – |
| Cc1ccc(S(=O)(=O)NN(C)S(=O)(=O)c2ccc(C)cc2)cc1 | 3.7% | – | -2.7% | 150 mg/kg | 50 mg/kg | – | – |
| CN(NS(=O)(=O)Cc1ccccc1)S(=O)(=O)c1ccccc1 | – | – | 2.2% | 100 mg/kg | – | 186% | – |
| CC(=O)Nc1ccc(S(=O)(=O)N(C)NS(=O)(=O)c2ccc(Br)cc2)cc1 | – | – | -5.7% | – | – | – | 150 mg/kg |
| Cc1ccc(S(=O)(=O)NN(C)S(C)(=O)=O)cc1 | -12.3% | 186% | -8.6% | 60 mg/kg | 40 mg/kg | 256% | – |
| CN(NS(=O)(=O)c1ccc(Cl)cc1)S(=O)(=O)Cc1ccccc1 | 10.2% | – | 1.4% | 50 mg/kg | 50 mg/kg | – | – |
| CN(NS(=O)(=O)/C=C/c1ccccc1)S(=O)(=O)c1ccc(Cl)cc1 | – | – | 1.1% | 50 mg/kg | – | – | – |
| CCS(=O)(=O)NN(C)S(=O)(=O)c1ccc(Cl)cc1 | – | – | -0.1% | 10 mg/kg | – | – | – |

| SMILES | Weight change [1] | T/C [2] | Weight change [3] | Dose [4] | Dose [5] | T/C [6] | Dose [7] |
| --- | --- | --- | --- | --- | --- | --- | --- |
| CCS(=O)(=O)NN(C)S(=O)(=O)c1ccc(Br)cc1 | – | – | 4.5% | – | – | 190% | 30 mg/kg |
| CN(NS(=O)(=O)/C=C/c1ccccc1)S(=O)(=O)c1ccc(Br)cc1 | – | – | 0.7% | – | – | – | 100 mg/kg |
| CN(NS(=O)(=O)/C=C/c1ccccc1)S(=O)(=O)/C=C/c1ccccc1 | – | – | 2% | – | – | – | 50 mg/kg |
| Cc1ccc(S(=O)(=O)N(C)NS(=O)(=O)c2ccc([N+](=O)[O-])cc2)cc1 | – | – | 1.4% | 100 mg/kg | – | – | – |
| COc1ccc(S(=O)(=O)N(C)NS(C)(=O)=O)cc1 | -6.4% | – | -7.5% | 20 mg/kg | 20 mg/kg | – | – |
| CN(NS(=O)(=O)c1ccc(Cl)cc1)S(=O)(=O)c1ccccc1 | 14.6% | – | -2.9% | 100 mg/kg | 50 mg/kg | – | – |
| CN(NS(=O)(=O)c1ccccc1)S(=O)(=O)c1ccc2ccccc2c1 | 1.8% | – | 5.1% | 50 mg/kg | 100 mg/kg | – | – |
| CN(NS(=O)(=O)c1ccc2ccccc2c1)S(=O)(=O)Cc1ccccc1 | 10.3% | – | – | 50 mg/kg | 50 mg/kg | 179% | – |
| CN(NS(=O)(=O)c1ccc2ccccc2c1)S(=O)(=O)c1ccccc1 | – | – | 2.5% | 50 mg/kg | – | – | – |
| CCS(=O)(=O)NN(C)S(=O)(=O)c1ccc(OC)cc1 | -8.7% | 149% | – | – | 50 mg/kg | – | – |
| CN(NS(=O)(=O)c1ccc2ccccc2c1)S(=O)(=O)c1ccc(Cl)cc1 | 9% | – | -4% | 50 mg/kg | 100 mg/kg | – | – |
| Cc1ccc(S(=O)(=O)NN(C)S(=O)(=O)c2ccc3ccccc3c2)cc1 | 8.6% | 120% | – | – | 75 mg/kg | – | – |
| Cc1ccc(S(=O)(=O)NN(C)S(=O)(=O)Cc2ccccc2)cc1 | 0.3% | 126% | 1% | 50 mg/kg | 100 mg/kg | – | – |
| COc1ccc(S(=O)(=O)NN(C)S(=O)(=O)Cc2ccccc2)cc1 | – | – | 0.2% | 150 mg/kg | – | – | – |
| CN(NS(=O)(=O)c1ccc(Cl)cc1)S(C)(=O)=O | -9.4% | 214% | -8.7% | 60 mg/kg | 60 mg/kg | 219% | – |
| Cc1ccc(S(=O)(=O)N(C)NS(=O)(=O)c2ccc3ccccc3c2)cc1 | 9.3% | – | – | – | 75 mg/kg | – | – |
| CN(NS(C)(=O)=O)S(=O)(=O)c1ccc(Br)cc1 | – | – | 4.2% | – | – | 225% | 20 mg/kg |
| CN(NS(=O)(=O)c1ccccc1)S(=O)(=O)c1ccccc1 | -4.8% | – | -2.3% | 100 mg/kg | 50 mg/kg | 175% | – |
| COc1ccc(S(=O)(=O)NN(C)S(=O)(=O)c2ccc(Cl)cc2)cc1 | -4.3% | 130% | 1% | 50 mg/kg | 150 mg/kg | 189% | – |
| CN(NS(=O)(=O)c1ccc(Cl)cc1)S(=O)(=O)c1ccc(Br)cc1 | – | – | 2% | – | – | – | 200 mg/kg |
| CCS(=O)(=O)NN(C)S(=O)(=O)c1ccc(I)cc1 | – | – | 5.2% | 30 mg/kg | – | 177% | – |
| CN(NS(C)(=O)=O)S(=O)(=O)c1ccc2ccccc2c1 | – | – | 1.4% | 20 mg/kg | – | 193% | – |
| CN(NS(C)(=O)=O)S(=O)(=O)Cc1ccccc1 | 6.7% | 165% | 1.9% | 30 mg/kg | 20 mg/kg | – | – |
| CN(NS(C)(=O)=O)S(=O)(=O)c1ccc(Cl)cc1 | 5.3% | – | -1.4% | 20 mg/kg | 20 mg/kg | – | – |
| COc1ccc(S(=O)(=O)N(C)NS(=O)(=O)c2ccc3ccccc3c2)cc1 | – | – | -0.1% | 100 mg/kg | – | – | – |
| CN(NS(C)(=O)=O)S(=O)(=O)c1ccc(I)cc1 | – | – | 4% | 40 mg/kg | – | – | – |
